Series [1] relates to Pseudomonas aeruginosa. As to the kind of experiment: Inhibition of quorum sensing system in Pseudomonas aeruginosa PAO-JP2 assessed as reduction of elastase B production at 300 uM after 24 hrs by congo-red staining-based assay relative to control. The essentials:
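PAO-JP2 grown in PTSB at 37 °C, subcultured at OD600 0.05 with 5 µM 3-oxo-C12-HSL and 10 µM C4-HSL ± compound, shaken at 250 rpm for 24 h. Filtered supernatant (100 µL) incubated with Elastin-Congo red (4.5 mg in 900 µL Tris-HCl pH 7.2, 1 mM CaCl2) for 24 h at 37 °C, stopped with EDTA. A490 read minus bacteria-free blank, normalized to control. Four replicates.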

Series [2] in a line: Cytotoxicity against human SK-N-SH cells assessed as cell survival at 400 uM incubated for 1 hr followed by compound washout measured immediately by CCK-8 assay relative to control. The series is classed as cell-based. The conditions noted are these: read-out: Survival. The essentials:
(§1)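 SK-N-SH cells were grown in EMEM with 10% FBS, penicillin/streptomycin and 2.0 mM L-glutamine at 37 °C, 5% CO2. Wells were seeded at 5×10^4 cells/mL and left 24 h to adhere. Cells were exposed for 1 h in fresh medium, with DMSO-matched controls, then washed twice. After 0, 24 or 48 h recovery, CCK-8 A450 was read. Survival = (sample−medium)/(control−medium)×100.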
(Tetrazolium assays rely on reduction of a dye to a coloured formazan, in cell work by metabolically active cells.)

Series [3] has as its system Escherichia coli. The series can be described thus: Antibacterial activity against Escherichia coli RP437 expressing red fluorescence protein assessed as inhibition of biofilm formation at 200 uM after 24 hrs by confocal laser scanning microscopic analysis. The series is classed as functional, organism-based. The essentials: (§2)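 E. coli RP437 (pRSH103, red fluorescent; grown in LB with 10 µg/mL tetracycline) formed biofilms on 316 stainless-steel coupons with 200 µM compound or 0.4% DMSO control, static, 37 °C, 24 h. Coupons rinsed three times in 0.9% NaCl, then imaged by CLSM. COMSTAT gave biomass, mean thickness and surface area from z-stacks at four locations, normalized to the BF-free control. Four replicates.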

Series [4] has as its system Pseudomonas aeruginosa. As to the kind of experiment: Antibacterial activity against Pseudomonas aeruginosa PAO1 expressing green fluorescence protein assessed as inhibition of biofilm formation at 400 uM after 24 hrs by confocal laser scanning microscopic analysis. The series is classed as functional, organism-based. The essentials:
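PA01-GFP (pSMC2; grown in LB with 300 µg/mL carbenicillin) formed biofilms on stainless-steel coupons with 400 µM compound, static, 37 °C, 24 h. Coupons rinsed three times in 0.9% saline, then imaged by CLSM.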

The target in series [5] is T1, HTH-type quorum-sensing regulator RhlR (Pseudomonas aeruginosa (strain ATCC 15692 / PAO1 / 1C / PRS 101 / LMG12228)) (UniProt P54292).
T1 sequence (whole entry): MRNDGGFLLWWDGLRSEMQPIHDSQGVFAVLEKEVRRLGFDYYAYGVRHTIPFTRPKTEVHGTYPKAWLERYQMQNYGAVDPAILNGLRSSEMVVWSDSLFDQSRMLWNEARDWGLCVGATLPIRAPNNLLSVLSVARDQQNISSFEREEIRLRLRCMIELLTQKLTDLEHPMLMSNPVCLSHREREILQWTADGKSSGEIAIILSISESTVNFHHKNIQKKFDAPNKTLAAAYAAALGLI
The series can be described thus: Agonist activity at RhlR in Pseudomonas aeruginosa PAO-JP2 expressing RhlI assessed as effect on GFP production at 50 to 300 uM after 24 hrs by fluorescence assay in presence of 3-oxo-C12-HSL and C4-HSL relative to control. The essentials:
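PAO-JP2 (prhlI-LVAgfp) grown in M9 with 300 µg/mL carbenicillin to OD600 0.1, dosed with 1 µM 3-oxo-C12-HSL and 10 µM C4-HSL ± compound, shaken at 250 rpm and 37 °C for 24 h. GFP read at ex 500/em 540 nm, M9 background subtracted, divided by OD600 and normalized to the BF-free control. Four replicates.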

For the next series, the system named is SK-N-SH. The series can be described thus: Cytotoxicity against human SK-N-SH cells assessed as cell survival at 100 uM incubated for 1 hr followed by compound washout measured up to 48 hrs by CCK-8 assay. The series is classed as cell-based. The method in brief:
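SK-N-SH cells seeded at 5×10^4 cells/mL (100 µL) in EMEM with 10% FBS and allowed to adhere 24 h. Exposed 1 h to 100 µM compound or DMSO control, washed twice, then allowed to recover 0, 24 or 48 h. Live cells measured by CCK-8 at A450. Survival = (sample − medium)/(control − medium) × 100.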

The test system of series [6] is Escherichia coli. As to the kind of experiment: Toxicity in Escherichia coli RP437 assessed as planktonic growth inhibition at 200 uM after 24 hrs. The series is classed as organism-based. The conditions noted are these: in vivo. The essentials:
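E. coli RP437 in LB at 37 °C, started at OD600 0.05 in 96-well plates with 200 µM compound (DMSO stock), shaken at 250 rpm. OD600 read at 0, 2, 4, 6, 8, 10, 12 and 24 h, normalized to the BF-free control. Six replicates.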

The target of series [7] is T2, Transcriptional activator protein LasR (Pseudomonas aeruginosa (strain ATCC 15692 / PAO1 / 1C / PRS 101 / LMG12228)) (UniProt P25084).
T2 sequence (whole entry): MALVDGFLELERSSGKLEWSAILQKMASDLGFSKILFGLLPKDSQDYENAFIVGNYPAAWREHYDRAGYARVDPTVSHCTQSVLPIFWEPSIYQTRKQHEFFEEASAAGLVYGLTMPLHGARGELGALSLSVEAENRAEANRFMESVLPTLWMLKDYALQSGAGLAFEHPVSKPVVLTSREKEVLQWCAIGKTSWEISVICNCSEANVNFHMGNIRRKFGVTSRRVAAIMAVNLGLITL
As to the kind of experiment: Antagonist activity at LasR in Pseudomonas aeruginosa PAO-JP2 expressing LasI assessed as inhibition of GFP production at 50 to 300 uM after 24 hrs by fluorescence assay in presence of 3-oxo-C12-HSL. The method in brief:
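PAO-JP2 (plasI-LVAgfp) grown in M9 with 300 µg/mL carbenicillin to OD600 0.1, given 1 µM 3-oxo-C12-HSL ± compound at varied concentrations, incubated 24 h at 37 °C with shaking at 250 rpm. GFP read at ex 500/em 540 nm, M9 background subtracted, divided by OD600 and normalized to the BF-free control. Four replicates.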

Series [8] relates to Pseudomonas aeruginosa. The series can be described thus: Antibacterial activity against Pseudomonas aeruginosa PAO1 expressing green fluorescence protein assessed as inhibition of biofilm formation measured as reduction in surface area at 400 uM after 24 hrs by confocal laser scanning microscopic analysis relative to control. The series is classed as functional, organism-based.

For series [9], the system named is Escherichia coli. As to the kind of experiment: Antibacterial activity against Escherichia coli RP437 expressing red fluorescence protein assessed as inhibition of biofilm formation measured as reduction in mean thickness of biofilm at 200 uM after 24 hrs by confocal laser scanning microscopic analysis. The series is classed as functional, organism-based. The essentials:
as §2

A short description of series [10]: Cytotoxicity against human SK-N-SH cells assessed as cell survival at 400 uM incubated for 1 hr followed by compound washout measured after 24 hrs by CCK-8 assay relative to control. The series is classed as cell-based. The conditions noted are these: read-out: Survival. The essentials: as §1
In series [11] the test system is Escherichia coli. The series can be described thus: Antibacterial activity against Escherichia coli RP437 expressing red fluorescence protein assessed as inhibition of biofilm formation measured as reduction in biomass at 200 uM after 24 hrs by confocal laser scanning microscopic analysis. The series is classed as functional, organism-based. The essentials:
as §2

From ChEMBL document CHEMBL3112522, “Bicyclic brominated furanones: a new class of quorum sensing modulators that inhibit bacterial biofilm formation” (Bioorg Med Chem, 2014) come the findings set out here.

Molecules are shown by their SMILES. Calls of active or inactive are those of the source. No cut-off for these calls is given here.

What is called inhibition is the relative decrease from the control value, in per cent. For `O=C1C=C2CCCC(Br)=C2O1`, the inhibition in the series on Pseudomonas aeruginosa [1] is 80%. The viability at 1 h, 400 µM in series [2] stood at 76%; in [10] it was 50%. Further, the inhibition result (in the series with Escherichia coli [3]; with Pseudomonas aeruginosa [4]; in series [7]; in the series on Pseudomonas aeruginosa [8]; in the series with Escherichia coli [9]; with Escherichia coli [11]) was “Active” in each case. The outcome in series [5] was inactive. Moreover, the Activity result in the series with SK-N-SH and with Escherichia coli [6] was “Non-toxic” in each case.
As for `O=C1C=C2CCC(Br)=C2O1`, the inhibition with Pseudomonas aeruginosa [1] was 80%. The viability at 1 h, 400 µM in series [2] was determined as 76%; in [10], 21%. The inhibition entry (with Escherichia coli [3]; in the series on Pseudomonas aeruginosa [4]; in series [7]; with Pseudomonas aeruginosa [8]; with Escherichia coli [9]; with Escherichia coli [11]) was “Active” in each case. For the same compound, in series [5], the outcome was Active. For the same compound, the Activity entry in the series on SK-N-SH and with Escherichia coli [6] was “Non-toxic” in each case.
Take `O=C1C=C2CCCCC(Br)=C2O1`: the inhibition with Pseudomonas aeruginosa [1] was found to be 80%. Besides, the viability at 1 h, 400 µM in [2] is 44%; in series [10] it was 7%. The inhibition result (in the series on Escherichia coli [3]; in the series on Pseudomonas aeruginosa [4]; in [7]; in the series on Pseudomonas aeruginosa [8]; in the series on Escherichia coli [9]; in the series with Escherichia coli [11]) was “Active” each time. Moreover, the outcome in [5] was inactive. The Activity result in the series on SK-N-SH and with Escherichia coli [6] was “Non-toxic” in each case.
